Experiments:
[1] = Cytotoxicity against mouse L5178Y cells by MTT assay; assay type: functional, cell-based
Summary of the method: (§1)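 MTT assay on mouse lymphoma L5178Y and human ovarian cancer A2780 cells, as in the earlier reports the paper cites. Positive controls were kahalalide F for L5178Y and cisplatin for A2780. Negative control was medium with 0.1% DMSO. Results are given as IC50 in μM.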

[2] = Cytotoxicity against human A2780 cells by MTT assay; assay type: functional, cell-based; summary of the method: as §1

SMILES	IC50 [1]	IC50 [2]
C[C@H]1CCC/C=C/[C@H](O)/C=C\[C@H](O)/C=C/C(=O)O1	21 µM	> 50 µM
C[C@H]1CCC[C@@H](O)/C=C/C=C\[C@@H](O)/C=C/C(=O)O1	3.9 µM	12 µM
C[C@H]1CCC/C=C\[C@H](O)[C@H]2O[C@H]2[C@H](O)/C=C/C(=O)O1	> 50 µM	> 50 µM
C[C@H]1CCCCC[C@H](O)CC[C@H](O)/C=C/C(=O)O1	39 µM	> 50 µM
C[C@H]1CCC[C@@H](O)/C=C/C=C\[C@H](O)/C=C/C(=O)O1	3.4 µM	1.2 µM
CO[C@H]1/C=C\CCC[C@H](C)OC(=O)/C=C/[C@@H](O)/C=C\1	0.7 µM	28 µM
C[C@H]1CCC/C=C\[C@H](O)/C=C\[C@H](O)/C=C/C(=O)O1	21 µM	43 µM
CO[C@H]1/C=C/C=C\C(=O)CCC(=O)O[C@@H](C)CCC1	11 µM	> 50 µM
C[C@H]1CCC/C=C/[C@H](O)[C@H]2O[C@H]2[C@H](O)/C=C/C(=O)O1	> 50 µM	> 50 µM
C[C@H]1CCC[C@@H](O)/C=C/C=C\C(=O)CCC(=O)O1	> 50 µM	36 µM
C/C=C1\NC(=O)[C@H](Cc2ccccc2)NC(=O)[C@H](C(C)C)NC(=O)[C@@H]([C@@H](C)CC)NC(=O)[C@@H](NC(=O)[C@H](NC(=O)[C@H](CCCN)NC(=O)[C@H]2CCCN2C(=O)[C@@H](NC(=O)[C@H](NC(=O)[C@@H](NC(=O)[C@@H](NC(=O)CCCC(C)C)C(C)C)[C@@H](C)O)C(C)C)C(C)C)[C@@H](C)CC)[C@@H](C)OC(=O)[C@H](C(C)C)NC1=O	4.3 µM	–
CO[C@H]1/C=C\CCC[C@H](C)OC(=O)CCC(=O)/C=C\1	5.6 µM	> 50 µM

Source: ChEMBL document CHEMBL3867447, “Cytotoxic 14-Membered Macrolides from a Mangrove-Derived Endophytic Fungus, Pestalotiopsis microspora” (J Nat Prod, 2016)
